{"source": "ChEMBL document CHEMBL1275500", "about": "“Characterization of the new metallo-beta-lactamase VIM-13 and its integron-borne gene from a Pseudomonas aeruginosa clinical isolate in Spain” (Antimicrob Agents Chemother, 2008)", "key": {"[1]": {"tested_on": "Escherichia coli", "experiment": "Antimicrobial activity against Escherichia coli XL1-Blue harboring pGEM-T carrying aacA4 Ala108Thr mutant gene by Etest method", "type": "functional"}, "[2]": {"tested_on": "Pseudomonas aeruginosa", "experiment": "Antimicrobial activity against Pseudomonas aeruginosa isolate PA-SL2 harboring blaVIM-13 gene by Etest method", "type": "functional"}, "[3]": {"tested_on": "Pseudomonas aeruginosa", "experiment": "Antimicrobial activity against Pseudomonas aeruginosa isolate PA-SD2 harboring blaVIM-1 gene by Etest method", "type": "functional"}, "[4]": {"tested_on": "Escherichia coli", "experiment": "Antimicrobial activity against Escherichia coli XL1-Blue harboring pGEM-T carrying aacA4 gene by Etest method", "type": "functional"}, "[5]": {"tested_on": "Escherichia coli", "experiment": "Antimicrobial activity against Escherichia coli XL1-Blue by Etest method", "type": "functional"}, "[6]": {"tested_on": "Pseudomonas aeruginosa", "experiment": "Antimicrobial activity against Pseudomonas aeruginosa PAO1 by Etest method", "type": "functional"}, "[7]": {"tested_on": "Escherichia coli", "experiment": "Antimicrobial activity against Escherichia coli XL1-Blue harboring pUCP carrying VIM-1 gene by Etest method", "type": "functional", "method_in_brief": "(§1)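 Etest MICs of piperacillin, piperacillin-tazobactam, ceftazidime, cefepime, cefotaxime, aztreonam, imipenem and meropenem, run per manufacturer's recommendations. Strains were E. coli XL1-Blue or P. aeruginosa PAO1 carrying pUCP24-derived plasmids with blaVIM-1 or blaVIM-13 (cloned by EcoRI) inserted in the lacZ-promoter orientation. E. coli transformants were selected on 10 μg/ml gentamicin MacConkey agar; PAO1 electroporants were selected on 50 μg/ml gentamicin LB agar.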"}, "[8]": {"tested_on": "Escherichia coli", "experiment": "Antimicrobial activity against Escherichia coli XL1-Blue harboring pUCP carrying VIM-13 gene by Etest method", "type": "functional", "method_in_brief": "as §1"}, "[9]": {"tested_on": "Pseudomonas aeruginosa", "experiment": "Antimicrobial activity against Pseudomonas aeruginosa PAO1 harboring pUCP carrying VIM-1 gene by Etest method", "type": "functional", "method_in_brief": "as §1"}, "[10]": {"tested_on": "Pseudomonas aeruginosa", "experiment": "Antimicrobial activity against Pseudomonas aeruginosa PAO1 harboring pUCP carrying VIM-13 gene by Etest method", "type": "functional", "method_in_brief": "as §1"}, "[11]": {"tested_on": "CC1(C)S[C@@H]2[C@H](NC(=O)[C@H](N)c3ccccc3)C(=O)N2[C@H]1C(=O)O", "conditions": "Pseudomonas aeruginosa"}, "[12]": {"tested_on": "CO/N=C(\\C(=O)N[C@@H]1C(=O)N2C(C(=O)O)=C(COC(N)=O)CS[C@H]12)c1ccco1", "conditions": "Pseudomonas aeruginosa"}, "[13]": {"tested_on": "CC1(C)S[C@@H]2[C@H](NC(=O)Cc3ccccc3)C(=O)N2[C@H]1C(=O)O", "conditions": "Pseudomonas aeruginosa"}, "[14]": {"tested_on": "CO/N=C(\\C(=O)N[C@@H]1C(=O)N2C(C(=O)O)=C(COC(C)=O)CS[C@H]12)c1csc(N)n1", "conditions": "Pseudomonas aeruginosa"}, "[15]": {"tested_on": "C[C@@H](O)[C@H]1C(=O)N2C(C(=O)O)=C(S[C@@H]3CN[C@H](C(=O)N(C)C)C3)[C@H](C)[C@H]12", "conditions": "Pseudomonas aeruginosa"}, "[16]": {"tested_on": "CC(C)(O/N=C(\\C(=O)N[C@@H]1C(=O)N2C(C(=O)[O-])=C(C[n+]3ccccc3)CS[C@H]12)c1csc(N)n1)C(=O)O", "conditions": "Pseudomonas aeruginosa"}, "[17]": {"tested_on": "CCN1CCN(C(=O)N[C@@H](C(=O)N[C@@H]2C(=O)N3[C@@H]2SC(C)(C)[C@@H]3C(=O)O)c2ccccc2)C(=O)C1=O", "conditions": "Pseudomonas aeruginosa"}, "[18]": {"tested_on": "CC(=O)OCC1=C(C(=O)O)N2C(=O)[C@@H](NC(=O)Cc3cccs3)[C@H]2SC1", "conditions": "Pseudomonas aeruginosa"}, "[19]": {"tested_on": "CC1(C)S[C@@H]2[C@H](NC(=O)[C@H](N)c3ccccc3)C(=O)N2[C@H]1C(=O)O", "conditions": "Pseudomonas aeruginosa", "remark": "listed apart in the source"}, "[20]": {"tested_on": "CO/N=C(\\C(=O)N[C@@H]1C(=O)N2C(C(=O)O)=C(COC(N)=O)CS[C@H]12)c1ccco1", "conditions": "Pseudomonas aeruginosa", "remark": "listed apart in the source"}, "[21]": {"tested_on": "CC1(C)S[C@@H]2[C@H](NC(=O)Cc3ccccc3)C(=O)N2[C@H]1C(=O)O", "conditions": "Pseudomonas aeruginosa", "remark": "listed apart in the source"}, "[22]": {"tested_on": "CO/N=C(\\C(=O)N[C@@H]1C(=O)N2C(C(=O)O)=C(COC(C)=O)CS[C@H]12)c1csc(N)n1", "conditions": "Pseudomonas aeruginosa", "remark": "listed apart in the source"}, "[23]": {"tested_on": "C[C@@H](O)[C@H]1C(=O)N2C(C(=O)O)=C(S[C@@H]3CN[C@H](C(=O)N(C)C)C3)[C@H](C)[C@H]12", "conditions": "Pseudomonas aeruginosa", "remark": "listed apart in the source"}, "[24]": {"tested_on": "CC(C)(O/N=C(\\C(=O)N[C@@H]1C(=O)N2C(C(=O)[O-])=C(C[n+]3ccccc3)CS[C@H]12)c1csc(N)n1)C(=O)O", "conditions": "Pseudomonas aeruginosa", "remark": "listed apart in the source"}, "[25]": {"tested_on": "CCN1CCN(C(=O)N[C@@H](C(=O)N[C@@H]2C(=O)N3[C@@H]2SC(C)(C)[C@@H]3C(=O)O)c2ccccc2)C(=O)C1=O", "conditions": "Pseudomonas aeruginosa", "remark": "listed apart in the source"}, "[26]": {"tested_on": "CC(=O)OCC1=C(C(=O)O)N2C(=O)[C@@H](NC(=O)Cc3cccs3)[C@H]2SC1", "conditions": "Pseudomonas aeruginosa", "remark": "listed apart in the source"}, "[27]": {"target": "Beta-lactamase VIM-1 (Pseudomonas aeruginosa, UniProt Q9XAY4)", "experiment": "Inhibition of Pseudomonas aeruginosa VIM-1 beta-lactamase after 10 mins", "method_in_brief": "(§2)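 Zn2+-removal inactivation of purified VIM-1 or VIM-13, tested with varied concentrations of EDTA, dipicolinic acid or 1,10-o-phenanthroline. Enzyme and chelator were incubated 10 min at 20°C in 50 mM HEPES pH 7.5 with 20 μg/ml BSA, then 100 μM imipenem hydrolysis was measured as the reporter. IC50 is the chelator level halving hydrolytic activity.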"}, "[28]": {"target": "Class B carbapenemase VIM-13 (Pseudomonas aeruginosa, UniProt Q2HY42)", "experiment": "Inhibition of Pseudomonas aeruginosa VIM-13 beta-lactamase after 10 mins", "method_in_brief": "as §2"}}}
{"compound": "NC[C@H]1O[C@H](O[C@H]2[C@H](O)[C@@H](O[C@H]3O[C@H](CO)[C@@H](O)[C@H](N)[C@H]3O)[C@H](N)C[C@@H]2N)[C@H](N)C[C@@H]1O", "note": "[TOBRAMYCIN]", "values": [{"measurement": "MIC", "setting": "[1]", "value": 2, "unit": "µg/mL"}, {"measurement": "MIC", "setting": "[2]", "value": 48, "unit": "µg/mL"}, {"measurement": "MIC", "setting": "[3]", "value": 16, "unit": "µg/mL"}, {"measurement": "MIC", "setting": "[4]", "value": 2, "unit": "µg/mL"}, {"measurement": "MIC", "setting": "[5]", "value": 0.25, "unit": "µg/mL"}]}
{"compound": "GENTAMICIN", "values": [{"measurement": "MIC", "setting": "[1]", "value": 1, "unit": "µg/mL"}, {"measurement": "MIC", "setting": "[2]", "value": "> 256", "unit": "µg/mL"}, {"measurement": "MIC", "setting": "[3]", "value": 48, "unit": "µg/mL"}, {"measurement": "MIC", "setting": "[4]", "value": 1, "unit": "µg/mL"}, {"measurement": "MIC", "setting": "[5]", "value": 0.19, "unit": "µg/mL"}]}
{"compound": "CO/N=C(\\C(=O)N[C@@H]1C(=O)N2C(C(=O)O)=C(COC(C)=O)CS[C@H]12)c1csc(N)n1", "note": "[CEFOTAXIME]", "values": [{"measurement": "MIC", "setting": "[2]", "value": "> 256", "unit": "µg/mL"}, {"measurement": "MIC", "setting": "[3]", "value": "> 256", "unit": "µg/mL"}, {"measurement": "MIC", "setting": "[6]", "value": 16, "unit": "µg/mL"}, {"measurement": "MIC", "setting": "[7]", "value": "> 256", "unit": "µg/mL"}, {"measurement": "MIC", "setting": "[8]", "value": "> 256", "unit": "µg/mL"}, {"measurement": "MIC", "setting": "[9]", "value": "> 256", "unit": "µg/mL"}, {"measurement": "MIC", "setting": "[10]", "value": "> 256", "unit": "µg/mL"}, {"measurement": "MIC", "setting": "[5]", "value": 0.19, "unit": "µg/mL"}]}
{"compound": "Class B carbapenemase VIM-13 (Pseudomonas aeruginosa) (from UniProt Q2HY42)", "values": [{"measurement": "Km", "setting": "[11]", "value": 197, "unit": "µM"}, {"measurement": "kcat", "setting": "[11]", "value": 67, "unit": "s⁻¹"}, {"measurement": "Km", "setting": "[12]", "value": 56, "unit": "µM"}, {"measurement": "kcat", "setting": "[12]", "value": 283, "unit": "s⁻¹"}, {"measurement": "Km", "setting": "[13]", "value": 1130, "unit": "µM"}, {"measurement": "kcat", "setting": "[13]", "value": 757, "unit": "s⁻¹"}, {"measurement": "Km", "setting": "[14]", "value": 233, "unit": "µM"}, {"measurement": "kcat", "setting": "[14]", "value": 612, "unit": "s⁻¹"}, {"measurement": "Km", "setting": "[15]", "value": 15.5, "unit": "µM"}, {"measurement": "kcat", "setting": "[15]", "value": 9, "unit": "s⁻¹"}, {"measurement": "Km", "setting": "[16]", "value": 509, "unit": "µM"}, {"measurement": "kcat", "setting": "[16]", "value": 10, "unit": "s⁻¹"}, {"measurement": "Km", "setting": "[17]", "value": 729, "unit": "µM"}, {"measurement": "kcat", "setting": "[17]", "value": 362, "unit": "s⁻¹"}, {"measurement": "Km", "setting": "[18]", "value": 76, "unit": "µM"}, {"measurement": "kcat", "setting": "[18]", "value": 656, "unit": "s⁻¹"}, {"measurement": "kcat/Km", "setting": "[19]", "value": 340000, "unit": "M⁻¹ s⁻¹"}, {"measurement": "kcat/Km", "setting": "[20]", "value": "5e+06", "unit": "M⁻¹ s⁻¹"}, {"measurement": "kcat/Km", "setting": "[21]", "value": 670000, "unit": "M⁻¹ s⁻¹"}, {"measurement": "kcat/Km", "setting": "[22]", "value": "2.6e+06", "unit": "M⁻¹ s⁻¹"}, {"measurement": "kcat/Km", "setting": "[23]", "value": 592000, "unit": "M⁻¹ s⁻¹"}, {"measurement": "kcat/Km", "setting": "[24]", "value": 1.9, "unit": "M⁻¹ s⁻¹"}, {"measurement": "kcat/Km", "setting": "[25]", "value": 490000, "unit": "M⁻¹ s⁻¹"}, {"measurement": "kcat/Km", "setting": "[26]", "value": "8.6e+06", "unit": "M⁻¹ s⁻¹"}]}
{"compound": "O=C(O)CN(CCN(CC(=O)O)CC(=O)O)CC(=O)O", "note": "[EDETIC ACID]", "values": [{"measurement": "IC50", "setting": "[27]", "value": 9.3, "unit": "µM"}, {"measurement": "IC50", "setting": "[28]", "value": 253, "unit": "µM"}]}
{"compound": "CC(C)(O/N=C(\\C(=O)N[C@@H]1C(=O)N2C(C(=O)[O-])=C(C[n+]3ccccc3)CS[C@H]12)c1csc(N)n1)C(=O)O", "note": "[CEFTAZIDIME]", "values": [{"measurement": "MIC", "setting": "[2]", "value": 32, "unit": "µg/mL"}, {"measurement": "MIC", "setting": "[3]", "value": "> 256", "unit": "µg/mL"}, {"measurement": "MIC", "setting": "[6]", "value": 1, "unit": "µg/mL"}, {"measurement": "MIC", "setting": "[7]", "value": 32, "unit": "µg/mL"}, {"measurement": "MIC", "setting": "[8]", "value": 6, "unit": "µg/mL"}, {"measurement": "MIC", "setting": "[9]", "value": "> 256", "unit": "µg/mL"}, {"measurement": "MIC", "setting": "[10]", "value": 128, "unit": "µg/mL"}, {"measurement": "MIC", "setting": "[5]", "value": 0.38, "unit": "µg/mL"}]}
{"compound": "C[C@@H](O)[C@H]1C(=O)N2C(C(=O)O)=C(SCCNC=N)C[C@H]12", "note": "[IMIPENEM ANHYDROUS]", "values": [{"measurement": "MIC", "setting": "[2]", "value": 24, "unit": "µg/mL"}, {"measurement": "MIC", "setting": "[3]", "value": "> 32", "unit": "µg/mL"}, {"measurement": "MIC", "setting": "[6]", "value": 1.5, "unit": "µg/mL"}, {"measurement": "MIC", "setting": "[7]", "value": 1, "unit": "µg/mL"}, {"measurement": "MIC", "setting": "[8]", "value": 1, "unit": "µg/mL"}, {"measurement": "MIC", "setting": "[9]", "value": "> 32", "unit": "µg/mL"}, {"measurement": "MIC", "setting": "[10]", "value": "> 32", "unit": "µg/mL"}, {"measurement": "MIC", "setting": "[5]", "value": 0.25, "unit": "µg/mL"}]}
